ChEMBL document CHEMBL1129263, “Structure-activity relationships of (E)-3-(1,4-benzoquinonyl)-2-[(3-pyridyl)-alkyl]-2-propenoic acid derivatives that inhibit both 5-lipoxygenase and thromboxane A2 synthetase” (J Med Chem, 1996)

Experiments:
Rattus norvegicus [1] = species: Rattus norvegicus; experiment: In vitro inhibition of Leukotriene B4 (LTB4) production in glycogen-induced peritoneal cells of rat; type: functional, cell-based
Procedure, shortened: (§1)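 Glycogen-elicited rat peritoneal leukocytes in Ca²⁺/Mg²⁺-free HBSS (5 × 10⁶ cells/mL; 5 × 10⁵ cells per aliquot). Cells were preincubated 5 min at 37 °C with compound or vehicle (0.1% DMSO/0.1% BSA), then stimulated with A23187 (4 µM, 10 min, 37 °C). The reaction was stopped with BW755C (100 µM). Supernatant LTB₄, TXB₂ and PGE₂ were measured by RIA. Points were run in duplicate; IC₅₀ by probit.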

Rattus norvegicus [2] = species: Rattus norvegicus; experiment: Compound was evaluated in Vitro in glycogen induced peritoneal cells of rats(GPEC) for the inhibition of Prostaglandin E2 (PGE2) production at 0.1-1 uM; type: functional, cell-based; procedure, shortened: as §1
Rattus norvegicus [3] = species: Rattus norvegicus; experiment: In vitro inhibition of Thromboxane B2 (TXB2) production in glycogen-induced peritoneal cells of rat; type: functional, cell-based; procedure, shortened: as §1
Homo sapiens [4] = species: Homo sapiens; experiment: Inhibitory activity of the compound against leukotriene (LT) B4 production in human whole blood; type: functional
Procedure, shortened: (§2)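 Fresh heparinized (10 U/mL) human volunteer blood, 0.4 mL aliquots. Blood was preincubated 5 min at 37 °C with compound or vehicle (0.1% DMSO/0.1% BSA), then challenged with A23187 (40 µM, 20 min, 37 °C). Plasma LTB₄ and TXB₂ were measured by RIA. Duplicate points; IC₅₀ by probit.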

Homo sapiens [5] = species: Homo sapiens; experiment: Inhibitory activity of the compound against Thromboxane TXB2 production in human blood platelets; type: functional
Procedure, shortened: (§3)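 Washed human platelets in Tris-HCl-saline, pH 7.4, with 10 µM indomethacin (3 × 10⁸ cells/mL). Platelets were preincubated 5 min at 25 °C with compound or vehicle, then given PGH₂ (1 µg/mL, 3 min, 25 °C). The reaction was stopped with citrate/ethanol. Supernatant TXB₂ was measured by RIA. Duplicate points; IC₅₀ by probit.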

Homo sapiens [6] = species: Homo sapiens; experiment: Inhibitory activity of the compound against leukotriene (LT) B4 production in human neutrophils; type: functional
Procedure, shortened: (§4)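 Human blood neutrophils were isolated by dextran sedimentation and Percoll gradient and held in Ca²⁺/Mg²⁺-free HBSS (1 × 10⁶ cells/mL). Cells were preincubated 5 min at 37 °C with compound or vehicle (0.1% DMSO/0.1% BSA), then stimulated with A23187 (4 µM, 10 min). Supernatant LTB₄ was measured by RIA. Duplicate points; IC₅₀ by probit.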

Homo sapiens [7] = species: Homo sapiens; experiment: Inhibitory activity of the compound against Thromboxane TXB2 production in human whole blood; type: functional; procedure, shortened: as §2
Rattus norvegicus [8] = species: Rattus norvegicus; experiment: Compound was evaluated in Vitro in glycogen induced peritoneal cells of rats(GPEC) for the inhibition of Prostaglandin E2 (PGE2) production at 0.1-10 uM; type: functional, cell-based; procedure, shortened: as §1
Rattus norvegicus [9] = species: Rattus norvegicus; experiment: Compound was evaluated in Vitro in glycogen induced peritoneal cells of rats(GPEC) for the inhibition of Prostaglandin E2 (PGE2) production at 0.1-100 uM; type: functional, cell-based; procedure, shortened: as §1
Homo sapiens [10] = species: Homo sapiens; experiment: In vitro inhibition of LTB4 production in human whole blood; type: functional; procedure, shortened: as §2
[11] = in vitro activities of TXB2 in human whole blood; type: functional, tissue-based; procedure, shortened: as §2
Rattus norvegicus [12] = species: Rattus norvegicus; experiment: Compound was evaluated in Vitro in glycogen induced peritoneal cells of rats(GPEC) for the inhibition of Leukotriene B4 (LTB4) production; type: functional, cell-based; procedure, shortened: as §1
Homo sapiens [13] = species: Homo sapiens; experiment: In vitro inhibition of LTB4 production in human neutrophils; type: functional; procedure, shortened: as §4
[14] = in vitro activities of TXB2 in human platelets; type: functional; procedure, shortened: as §3

IC50 (Rattus norvegicus [1]) [µM] | IC50 (Rattus norvegicus [3]) [µM] | IC50 (Rattus norvegicus [8]) [µM] | Compound | also measured
1 | < 0.1 |  | CCCCOC1=C(C)C(=O)C(C)=C(/C=C(\CCCCCc2cccnc2)C(=O)O)C1=O | IC50 (Rattus norvegicus [2]): 100 µM
0.18 | < 0.1 |  | COC1=C(C)C(=O)C(C)=C(/C=C(\CCCCCCc2cccnc2)C(=O)O)C1=O | IC50 (Rattus norvegicus [2]): 100 µM
 |  |  | O=C(O)/C=C/c1ccc(Cn2ccnc2)cc1 [OZAGREL] | IC50 (Homo sapiens [4]): > 100 µM; IC50 (Homo sapiens [5]): 1.9 µM; IC50 (Homo sapiens [6]): > 100 µM; IC50 (Homo sapiens [7]): < 0.1 µM
3.2 | 0.16 |  | CCCCCCCOC1=C(C)C(=O)C(/C=C(\CCCCCc2cccnc2)C(=O)O)=C(C)C1=O | IC50 (Rattus norvegicus [2]): > 100 µM
11.7 | 0.41 | > 100 | COC1=C(OC)C(=O)C(/C=C(\CCCCCc2cccnc2)C(=O)O)=C(C)C1=O | 
1.4 | 0.09 | > 100 | COC1=C(C)C(=O)C(/C=C(\CCCCc2cccnc2)C(=O)O)=C(C)C1=O | 
0.27 | < 0.1 | > 100 | CC1=C(/C=C(\CCCCCc2cccnc2)C(=O)O)C(=O)C(OCC2CCCCC2)=C(C)C1=O | 
2.1 | 0.14 | > 100 | COc1c(O)c(C)c(C)c(O)c1/C=C(\CCCCCc1cccnc1)C(=O)O | 
1.8 | 0.89 |  | CCCCOC1=C(C)C(=O)C(C)=C(/C=C(\CCCc2cccnc2)C(=O)O)C1=O | 
0.84 | 0.12 |  | CCOC1=C(C)C(=O)C(C)=C(/C=C(\CCCCCc2cccnc2)C(=O)O)C1=O | IC50 (Rattus norvegicus [9]): 100 µM
0.54 | 0.18 |  | COC1=C(C)C(=O)C(C)=C(/C=C(\CCCCCc2cccnc2)C(=O)O)C1=O | IC50 (Rattus norvegicus [9]): > 100 µM
0.75 | 0.5 |  | COC1=C(/C=C(\CCCCCc2cccnc2)C(=O)O)C(=O)C(C)=CC1=O | 
0.17 | 0.11 |  | COC1=C(/C=C(\CCCCCc2cccnc2)C(=O)O)C(=O)C(C)=C(C)C1=O | 
0.82 | 0.07 |  | COC1=C(C)C(=O)C(/C=C(\CCCCCc2cccnc2)C(=O)O)=C(C)C1=O | IC50 (Homo sapiens [10]): 5.8 µM; IC50 [11]: 3.2 µM; IC50 (Rattus norvegicus [12]): 820 µM; IC50 (Homo sapiens [13]): 0.9 µM; IC50 [14]: 0.39 µM
3.2 | 0.48 | 100 | COC1=C(C)C(=O)C(/C=C(\CCCc2cccnc2)C(=O)O)=C(C)C1=O | 
4.4 | 0.32 |  | CCOC1=C(C)C(=O)C(/C=C(\CCCCCc2cccnc2)C(=O)O)=C(C)C1=O | IC50 (Rattus norvegicus [2]): 100 µM
0.27 | < 0.1 |  | CCCCCCCOC1=C(C)C(=O)C(C)=C(/C=C(\CCCCCc2cccnc2)C(=O)O)C1=O | 
 |  |  | CC(c1cc2ccccc2s1)N(O)C(N)=O (centres undefined) [ZILEUTON] | IC50 (Homo sapiens [4]): 1.3 µM; IC50 (Homo sapiens [7]): > 100 µM
0.22 | 0.42 |  | COC1=C(/C=C(\CCCCCCc2cccnc2)C(=O)O)C(=O)C(C)=C(C)C1=O | 
0.59 | 0.12 | 100 | COC1=C(C)C(=O)C(/C=C(\CCCCCCc2cccnc2)C(=O)O)=C(C)C1=O | 
> 3 | 1.5 | > 100 | COc1c(C)c(O)c(C)c(/C=C(\CCCCCc2cccnc2)C(=O)O)c1O | 
4.9 | 0.4 |  | COc1c(C)c(O)c(/C=C(\CCCCCc2cccnc2)C(=O)O)c(C)c1O | IC50 (Homo sapiens [10]): > 100 µM; IC50 [11]: 3 µM; IC50 (Rattus norvegicus [12]): 4900 µM; IC50 (Homo sapiens [13]): 1.9 µM; IC50 [14]: 1.9 µM
